Experimental data: ChEMBL document CHEMBL3112586, “Synthesis of neolignans as microtubule stabilisers” (Bioorg Med Chem, 2014)
The source made the active and inactive calls. The calls are words filed in the database; no cut-off is given here.

Assays:
MDA-MB-231 [1] = experiment: Cell cycle arrest in human MDA-MB-231 cells at 5 to 30 uM after 24 hrs by propidium iodide staining-based FACS analysis; format: functional
How it was run: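 MDA-MB-231 grown in DMEM with 10% FBS at 37 °C, 5% CO2; 24 h treatment, then cold-PBS wash, 2 × 10⁶ cells/ml, absolute-ethanol fixation, RNase A, propidium iodide 50 µg/mL for 30 min at room temperature; flow cytometric DNA content, sub-diploid fraction scored.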

MCF7 [2] = experiment: Cell cycle arrest in human MCF7 cells assessed as accumulation at G1 phase at 5 to 30 uM after 24 hrs by propidium iodide staining-based FACS analysis; format: functional
How it was run: (§1)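 MCF-7 in DMEM, 10% FBS, 37 °C, 5% CO2; treated 24 h, harvested, washed cold PBS, resuspended 2 × 10⁶ cells/ml, fixed absolute ethanol, RNase A treated, propidium iodide (50 µg/mL) 30 min room temperature; DNA content by flow cytometry; phase distribution versus untreated control.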

MCF7 [3] = experiment: Cell cycle arrest in human MCF7 cells assessed as accumulation at G2 phase at 5 to 30 uM after 24 hrs by propidium iodide staining-based FACS analysis; format: functional; how it was run: as §1
MCF7 [4] = experiment: Cytotoxicity against human MCF7 cells after 48 to 72 hrs by MTT assay; format: functional, cell-based
How it was run: (§2)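 Cells in DMEM, 10% FBS, 37 °C, 5% CO2, plated and incubated 24 h; compounds diluted in phenol-red-free DMEM with 0.5% FBS, vehicle control; after exposure, MTT (5 mg/mL stock) added 3 h, formazan dissolved in DMSO, absorbance 570 nm; IC50 derived; podophyllotoxin and tamoxifen positive controls.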

MCF7 [5] = experiment: Cytotoxicity against human MCF7 cells after 24 hrs by MTT assay; format: functional, cell-based; settings: MCF7, 24 h; how it was run: as §2
MDA-MB-231 [6] = experiment: Cytotoxicity against human MDA-MB-231 cells after 48 hrs by MTT assay; format: functional, cell-based; settings: MDA-MB-231, 48 h; how it was run: as §2
Mus musculus [7] = experiment: Toxicity in Swiss albino mouse assessed as change in eosinophil count at 5 to 1000 mg/kg, po relative to control; format: organism-based; design: dose 5-1000 mg/kg, route oral; settings: in vivo
Mus musculus [8] = experiment: Toxicity in Swiss albino mouse assessed as change in monocyte count at 5 to 1000 mg/kg, po relative to control; format: organism-based; design: dose 5-1000 mg/kg, route oral; settings: in vivo
[9] = Toxicity in po dosed Swiss albino mouse; format: organism-based; settings: in vivo
How it was run: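 Acute oral toxicity per OECD guideline 423. Mice of 20–25 g, 3 male and 3 female per group (n = 6), acclimatised 7 days. Single oral dose of 5, 50, 300 or 1000 mg/kg in DMSO suspended in 0.7% carboxymethyl cellulose; controls got vehicle only. Mortality and clinical signs checked hourly on the dosing day, then daily. On day 7: body weight, haematology, serum biochemistry, necropsy and organ weights.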

Mus musculus [10] = experiment: Toxicity in Swiss albino mouse assessed as relative lungs weight at 5 to 1000 mg/kg, po relative to control; format: organism-based; design: dose 5-1000 mg/kg, route oral; settings: in vivo
How it was run: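 One oral dose (5–1000 mg/kg; DMSO then 0.7% carboxymethyl cellulose vehicle; controls vehicle-only) was given to groups of 6 mice (3 male, 3 female). On day 7 the animals were sacrificed and necropsied for gross pathology. Absolute and relative weights of vital organs were recorded and compared with control.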

Mus musculus [11] = experiment: Toxicity in Swiss albino mouse assessed as change in cholesterol level at 1000 mg/kg, po (reference value: 81.64 +/- 4.26 mg/dL); format: organism-based; design: dose 1000 mg/kg, route oral; settings: in vivo
Mus musculus [12] = experiment: Toxicity in Swiss albino mouse assessed as change in cholesterol level at 5 mg/kg, po (reference value: 81.64 +/- 4.26 mg/dL); format: organism-based; design: dose 5 mg/kg, route oral; settings: in vivo
Mus musculus [13] = experiment: Toxicity in Swiss albino mouse assessed as change in serum protein level at 1000 mg/kg, po (reference value: 1.11 +/- 0.14 mg/ml); format: organism-based; design: dose 1000 mg/kg, route oral; settings: in vivo
Mus musculus [14] = experiment: Toxicity in Swiss albino mouse assessed as change in serum protein level at 50 mg/kg, po (reference value: 1.11 +/- 0.14 mg/ml); format: organism-based; design: dose 50 mg/kg, route oral; settings: in vivo
Mus musculus [15] = experiment: Toxicity in Swiss albino mouse assessed as change in triglyceride level at 300 mg/kg, po (reference value: 121.45 +/- 24.02 mg/dL); format: organism-based; design: dose 300 mg/kg, route oral; settings: in vivo
Mus musculus [16] = experiment: Toxicity in Swiss albino mouse assessed as change in creatinine level at 1000 mg/kg, po (reference value: 0.63 +/- 0.18 mg/dL); format: organism-based; design: dose 1000 mg/kg, route oral; settings: in vivo
Mus musculus [17] = experiment: Toxicity in Swiss albino mouse assessed as change in albumin level at 1000 mg/kg, po (reference value: 3.35 +/- 0.51 g/dL); format: organism-based; design: dose 1000 mg/kg, route oral; settings: in vivo
Mus musculus [18] = experiment: Toxicity in Swiss albino mouse assessed as change in albumin level at 300 mg/kg, po (reference value: 3.35 +/- 0.51 g/dL); format: organism-based; design: dose 300 mg/kg, route oral; settings: in vivo
Mus musculus [19] = experiment: Toxicity in Swiss albino mouse assessed as change in SGPT level at 300 mg/kg, po (reference value: 12.28 +/- 3.73 U/L); format: organism-based; design: dose 300 mg/kg, route oral; settings: in vivo
Mus musculus [20] = experiment: Toxicity in Swiss albino mouse assessed as change in SGOT level at 5 mg/kg, po (reference value: 25.27 +/- 1.32 U/L); format: organism-based; design: dose 5 mg/kg, route oral; settings: in vivo
Mus musculus [21] = experiment: Toxicity in Swiss albino mouse assessed as change in ALKP level at 300 mg/kg, po (reference value: 218.67 +/- 12.43 U/L); format: organism-based; design: dose 300 mg/kg, route oral; settings: in vivo
Mus musculus [22] = experiment: Toxicity in Swiss albino mouse assessed as change in ALKP level at 50 mg/kg, po (reference value: 218.67 +/- 12.43 U/L); format: organism-based; design: dose 50 mg/kg, route oral; settings: in vivo
Mus musculus [23] = experiment: Toxicity in Swiss albino mouse assessed as change in WBC count at 5 mg/kg, po (reference value: 14.2 +/- 7.49 X 10^3/mm'3); format: organism-based; design: dose 5 mg/kg, route oral; settings: in vivo
Mus musculus [24] = experiment: Toxicity in Swiss albino mouse assessed as change in RBC count at 1000 mg/kg, po (reference value: 5.43 +/- 0.27 million/mm'3); format: organism-based; design: dose 1000 mg/kg, route oral; settings: in vivo
Mus musculus [25] = experiment: Toxicity in Swiss albino mouse assessed as change in total haemoglobin level at 1000 mg/kg, po (reference value: 11.39 +/- 0.84 g/dL); format: organism-based; design: dose 1000 mg/kg, route oral; settings: in vivo
Mus musculus [26] = experiment: Toxicity in Swiss albino mouse assessed as change in total haemoglobin level at 300 mg/kg, po (reference value: 11.39 +/- 0.84 g/dL); format: organism-based; design: dose 300 mg/kg, route oral; settings: in vivo

What does the source list for `CCOC(=O)/C=C/c1ccc(O)c(/C(=C/c2ccc(O)cc2)C(=O)OCC)c1`?
Activity (MDA-MB-231 [1]): inactive; Activity (MCF7 [2]): inactive; Activity (MCF7 [3]): Active; Activity (MCF7 [4]): Active; IC50 (MCF7 [5]): 12 µM; IC50 (MDA-MB-231 [6]): 6.47 µM; Activity (Mus musculus [7]): Non-toxic; Activity (Mus musculus [8]): Non-toxic; MTD [9]: 300 mg/kg; Activity (Mus musculus [10]): Non-toxic; Activity (Mus musculus [11]): 60.3 mg/dL; Activity (Mus musculus [12]): 75.94 mg/dL; Activity (Mus musculus [13]): 1.02 mg/mL; Activity (Mus musculus [14]): 0.94 mg/mL; Activity (Mus musculus [15]): 134.38 mg/dL; Activity (Mus musculus [16]): 1.87 mg/dL; Activity (Mus musculus [17]): 3.86 g/dL; Activity (Mus musculus [18]): 2.59 g/dL; Activity (Mus musculus [19]): 15.56 U/L; Activity (Mus musculus [20]): 27.67 U/L; Activity (Mus musculus [21]): 217.42 U/L; Activity (Mus musculus [22]): 234.14 U/L; Activity (Mus musculus [23]): 14.6 ×10³ /mm3; Activity (Mus musculus [24]): 5.15 million/mm3; Activity (Mus musculus [25]): 13.32 g/dL; Activity (Mus musculus [26]): 10.83 g/dL
